Experimental data as given in ChEMBL document CHEMBL1926509, “Discovery of pyrazolo[1,5-a]pyridines as p110α-selective PI3 kinase inhibitors” (Bioorg Med Chem, 2012).

What was measured:
[1] = target: Phosphatidylinositol 4,5-bisphosphate 3-kinase catalytic subunit alpha isoform (Homo sapiens, UniProt P42336); test: Inhibition of recombinant PI3K p110alpha using L-alpha-phosphatidylinositol as substrate and [gamma33P]ATP after 60 mins by thin layer chromatographic technique
Summary of the method: (§1)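 In-house recombinant class Ia PI3K isoform (0.1 µg) with L-α-phosphatidylinositol substrate in lipid kinase buffer (Tris–HCl pH 7.4, NaCl, EDTA), 1% DMSO final. Started with ATP mix (5 mM MgCl₂, 100 µM ATP plus [γ-³³P]ATP), 1 h at room temperature, stopped with 1 M HCl. Lipids extracted in two steps, separated by TLC, read by phosphorimager. Nine inhibitor concentrations; IC50 averaged over two experiments.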

[2] = target: Phosphatidylinositol 4,5-bisphosphate 3-kinase catalytic subunit beta isoform (Homo sapiens, UniProt P42338); test: Inhibition of recombinant PI3K p110beta using L-alpha-phosphatidylinositol as substrate and [gamma33P]ATP after 60 mins by thin layer chromatographic technique; summary of the method: as §1
Chain of Phosphatidylinositol 4,5-bisphosphate 3-kinase catalytic subunit beta isoform (P42338 whole entry, canonical isoform): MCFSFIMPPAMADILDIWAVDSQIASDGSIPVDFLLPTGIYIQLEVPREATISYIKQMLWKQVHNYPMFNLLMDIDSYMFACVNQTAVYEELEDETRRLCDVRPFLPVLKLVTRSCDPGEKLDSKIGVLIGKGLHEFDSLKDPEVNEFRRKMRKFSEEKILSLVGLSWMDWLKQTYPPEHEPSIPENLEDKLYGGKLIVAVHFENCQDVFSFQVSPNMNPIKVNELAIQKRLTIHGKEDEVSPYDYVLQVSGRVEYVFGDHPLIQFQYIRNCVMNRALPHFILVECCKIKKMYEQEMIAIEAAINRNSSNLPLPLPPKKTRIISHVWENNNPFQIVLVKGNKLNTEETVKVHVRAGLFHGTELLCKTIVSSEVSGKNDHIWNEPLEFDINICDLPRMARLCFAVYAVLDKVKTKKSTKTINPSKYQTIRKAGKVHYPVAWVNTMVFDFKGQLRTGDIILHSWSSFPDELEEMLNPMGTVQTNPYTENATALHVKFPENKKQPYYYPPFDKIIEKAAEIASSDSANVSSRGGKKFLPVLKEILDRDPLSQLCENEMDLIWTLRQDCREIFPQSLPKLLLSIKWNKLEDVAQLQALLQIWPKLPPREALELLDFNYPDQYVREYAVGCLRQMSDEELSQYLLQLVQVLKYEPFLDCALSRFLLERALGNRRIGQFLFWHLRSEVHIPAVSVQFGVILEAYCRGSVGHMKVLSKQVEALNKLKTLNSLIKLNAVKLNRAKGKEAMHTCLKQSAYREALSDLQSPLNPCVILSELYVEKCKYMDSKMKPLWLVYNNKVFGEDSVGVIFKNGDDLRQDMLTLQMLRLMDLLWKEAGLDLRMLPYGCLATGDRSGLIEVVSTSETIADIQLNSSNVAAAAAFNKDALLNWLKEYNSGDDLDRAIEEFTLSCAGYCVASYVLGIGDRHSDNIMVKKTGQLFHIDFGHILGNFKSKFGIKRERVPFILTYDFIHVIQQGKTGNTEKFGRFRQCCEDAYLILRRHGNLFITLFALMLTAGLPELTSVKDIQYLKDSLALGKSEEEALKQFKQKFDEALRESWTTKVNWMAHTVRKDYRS

[3] = target: T1, Phosphatidylinositol 4,5-bisphosphate 3-kinase catalytic subunit delta isoform (Homo sapiens, UniProt O00329); test: Inhibition of recombinant PI3K p110delta using L-alpha-phosphatidylinositol as substrate and [gamma33P]ATP after 60 mins by thin layer chromatographic technique; summary of the method: as §1
T1 sequence (O00329 whole entry): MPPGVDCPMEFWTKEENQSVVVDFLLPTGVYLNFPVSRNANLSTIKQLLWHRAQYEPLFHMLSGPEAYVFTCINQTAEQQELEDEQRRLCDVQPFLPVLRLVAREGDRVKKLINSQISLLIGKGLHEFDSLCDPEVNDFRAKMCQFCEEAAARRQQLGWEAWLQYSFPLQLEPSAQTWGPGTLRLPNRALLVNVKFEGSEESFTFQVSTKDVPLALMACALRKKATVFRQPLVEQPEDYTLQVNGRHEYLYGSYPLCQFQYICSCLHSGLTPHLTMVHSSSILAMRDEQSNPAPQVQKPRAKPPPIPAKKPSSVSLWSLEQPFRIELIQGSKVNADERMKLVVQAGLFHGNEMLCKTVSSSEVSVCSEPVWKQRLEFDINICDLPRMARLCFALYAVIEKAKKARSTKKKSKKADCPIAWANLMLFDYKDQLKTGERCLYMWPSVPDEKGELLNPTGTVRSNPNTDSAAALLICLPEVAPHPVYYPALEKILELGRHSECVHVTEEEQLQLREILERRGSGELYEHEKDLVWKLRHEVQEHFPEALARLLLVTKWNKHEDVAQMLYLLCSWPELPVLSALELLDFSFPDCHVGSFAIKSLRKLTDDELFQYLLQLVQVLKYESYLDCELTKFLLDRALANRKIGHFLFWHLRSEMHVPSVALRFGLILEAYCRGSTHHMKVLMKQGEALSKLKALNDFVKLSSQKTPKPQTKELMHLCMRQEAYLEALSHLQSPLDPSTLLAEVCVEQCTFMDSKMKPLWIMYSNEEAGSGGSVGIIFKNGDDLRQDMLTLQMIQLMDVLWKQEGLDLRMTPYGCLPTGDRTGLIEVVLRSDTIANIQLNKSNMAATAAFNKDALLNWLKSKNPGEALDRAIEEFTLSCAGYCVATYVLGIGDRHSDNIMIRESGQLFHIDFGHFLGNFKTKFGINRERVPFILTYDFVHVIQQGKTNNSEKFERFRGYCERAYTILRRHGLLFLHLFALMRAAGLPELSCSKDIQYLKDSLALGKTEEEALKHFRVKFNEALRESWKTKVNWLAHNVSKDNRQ

[4] = Cytotoxicity against human NZB5 cells expressing wild type p110alpha assessed as inhibition of [3H]thymidine incorporation after 5 days; format: functional, cell-based
Summary of the method: (§2)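 Early-passage lab-derived lines in α-MEM with insulin, transferrin, selenite and 5% FBS. Seeded at 1000 cells/well; drug added in 10-fold steps up to 20 µM. Incubated five days under 5% O₂/5% CO₂/90% N₂, with ³H-thymidine (0.04 µCi/well) over the last 6 h. Duplicates per dose; least-squares exponential fit; IC50 is the concentration giving 50% less incorporation.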

[5] = Cytotoxicity against human NZOV9 cells expressing p110alpha Y1021C mutant assessed as inhibition of [3H]thymidine incorporation after 5 days; format: functional, cell-based; summary of the method: as §2
[6] = Selectivity ratio of IC50 for PI3K p110beta to IC50 for PI3K p110alpha
[7] = Selectivity ratio of IC50 for PI3K p110delta to IC50 for PI3K p110alpha

Chain of Phosphatidylinositol 4,5-bisphosphate 3-kinase catalytic subunit alpha isoform (P42336 whole entry, canonical isoform): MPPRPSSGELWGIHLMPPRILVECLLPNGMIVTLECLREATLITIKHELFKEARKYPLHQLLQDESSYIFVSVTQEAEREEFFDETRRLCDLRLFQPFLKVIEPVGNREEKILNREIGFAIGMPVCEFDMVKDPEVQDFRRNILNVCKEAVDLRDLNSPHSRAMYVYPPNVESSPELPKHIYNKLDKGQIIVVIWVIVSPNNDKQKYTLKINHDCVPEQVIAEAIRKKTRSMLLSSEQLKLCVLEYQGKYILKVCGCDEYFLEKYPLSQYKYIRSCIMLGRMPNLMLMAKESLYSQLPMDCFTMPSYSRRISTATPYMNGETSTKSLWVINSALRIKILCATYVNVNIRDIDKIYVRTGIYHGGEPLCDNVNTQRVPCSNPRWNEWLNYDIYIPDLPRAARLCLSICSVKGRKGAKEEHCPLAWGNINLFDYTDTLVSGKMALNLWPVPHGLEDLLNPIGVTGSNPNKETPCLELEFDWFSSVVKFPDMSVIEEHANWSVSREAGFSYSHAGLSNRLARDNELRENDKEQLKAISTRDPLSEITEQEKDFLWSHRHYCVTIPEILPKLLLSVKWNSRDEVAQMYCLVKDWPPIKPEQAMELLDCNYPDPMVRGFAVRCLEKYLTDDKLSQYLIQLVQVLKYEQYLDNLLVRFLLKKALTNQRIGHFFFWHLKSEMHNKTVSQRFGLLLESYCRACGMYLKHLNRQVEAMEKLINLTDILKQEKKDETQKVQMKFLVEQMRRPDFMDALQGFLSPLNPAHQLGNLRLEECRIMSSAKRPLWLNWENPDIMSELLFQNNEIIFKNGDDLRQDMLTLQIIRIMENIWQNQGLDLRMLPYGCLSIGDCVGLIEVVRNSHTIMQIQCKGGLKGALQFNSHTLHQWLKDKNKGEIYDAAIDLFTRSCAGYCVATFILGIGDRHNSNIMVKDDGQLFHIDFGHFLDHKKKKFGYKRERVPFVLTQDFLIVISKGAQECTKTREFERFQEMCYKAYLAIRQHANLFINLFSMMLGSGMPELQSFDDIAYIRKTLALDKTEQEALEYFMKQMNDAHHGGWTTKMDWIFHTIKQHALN

Row | SMILES | IC50 [1] [nM] | IC50 [2] [nM] | IC50 [3] [nM] | IC50 [4] [nM] | IC50 [5] [nM] | Ratio IC50 [6] | Ratio IC50 [7]
1 | C=Cc1ccn2ncc(/C=N/N(C)S(=O)(=O)c3cc([N+](=O)[O-])ccc3C)c2c1 | 130 | > 1000 | > 1000 | 990 | 580 |  | 
2 | Cc1ccc([N+](=O)[O-])cc1S(=O)(=O)N(C)/N=C/c1cnn2ccccc12 | 960 | > 10000 | 3400 | 470 | 660 | 60 | 40
3 | CC/C(=N\N(C)S(=O)(=O)c1cc([N+](=O)[O-])ccc1C)c1cnn2ccc(C#N)cc12 | 390 | > 1000 | > 1000 | 410 | 3700 |  | 
4 | CC(=O)Oc1ccn2ncc(/C=N/N(C)S(=O)(=O)c3cc([N+](=O)[O-])ccc3C)c2c1 | 910 | > 1000 | > 1000 | 8200 | 8900 |  | 
5 | C/C(=N\N(C)S(=O)(=O)c1cc([N+](=O)[O-])ccc1C)c1cnn2ccc(C#N)cc12 | 80 | 600 | 510 | 4400 | 7500 |  | 
6 | CC/C(=N\NS(=O)(=O)c1cc([N+](=O)[O-])ccc1C)c1cnn2ccc(C#N)cc12 | 10 | > 1000 | 440 | 88 | 360 |  | 
7 | Cc1ccc([N+](=O)[O-])cc1S(=O)(=O)N(C)/N=C/c1cnn2cccc(C)c12 | > 1000 | > 1000 | > 1000 | 18000 | > 20000 |  | 
8 | CCC/C(=N\NS(=O)(=O)c1cc([N+](=O)[O-])ccc1C)c1cnn2ccc(C#N)cc12 | 39 | > 1000 | 310 | 370 | 640 |  | 
9 | C/C(=N\NS(=O)(=O)c1cc([N+](=O)[O-])ccc1C)c1cnn2ccc(Br)cc12 | 30 | 480 | 220 | 420 | 350 |  | 
10 | Cc1ccc([N+](=O)[O-])cc1S(=O)(=O)N(C)/N=C/c1cnn2ccc(O)cc12 | 340 | > 1000 | > 1000 | > 20000 | > 20000 |  | 
11 | Cc1ccc([N+](=O)[O-])cc1S(=O)(=O)N(C)/N=C/c1cnn2ccc(Br)cc12 | 3.8 | 230 | 150 | 310 | 50 |  | 
12 | COc1ccn2ncc(/C=N/N(C)S(=O)(=O)c3cc([N+](=O)[O-])ccc3C)c2c1 | 190 | > 1000 | > 1000 | 940 | 520 |  | 
13 | Cc1ccc([N+](=O)[O-])cc1S(=O)(=O)N(C)/N=C/c1cnn2ccc(C(N)=O)cc12 | 530 | > 1000 | > 1000 | 600 | 10000 |  | 
14 | Cc1ccc([N+](=O)[O-])cc1S(=O)(=O)N(C)/N=C/c1cnn2cc(F)c(C#N)cc12 | 45 | 1800 | 2500 |  |  |  | 
15 | Cc1ccc([N+](=O)[O-])cc1S(=O)(=O)N(C)/N=C/c1cnn2c(C)cccc12 | 1600 | > 1000 | > 1000 | 6000 | 1200 |  | 
16 | Cc1ccc([N+](=O)[O-])cc1S(=O)(=O)N(C)/N=C/c1cnn2ccc(C3CC3)cc12 | 1100 | > 1000 | > 1000 | 740 | 670 |  | 
17 | Cc1ccc([N+](=O)[O-])cc1S(=O)(=O)N/N=C/c1cnn2ccc(C#N)cc12 | 13 | 620 | 580 | 2600 | 4900 |  | 

Row | SMILES | IC50 [1] [nM] | IC50 [2] [nM] | IC50 [3] [nM] | IC50 [4] [nM] | IC50 [5] [nM] | Ratio IC50 [6] | Ratio IC50 [7]
18 | Cc1ccc([N+](=O)[O-])cc1S(=O)(=O)N(C)/N=C/c1cnn2ccc(Cl)cc12 | 2.9 | 390 | 90 |  | 550 |  | 
19 | CNC(=O)c1ccn2ncc(/C=N/N(C)S(=O)(=O)c3cc([N+](=O)[O-])ccc3C)c2c1 | > 1000 | > 1000 | > 1000 | 10000 | 10000 |  | 
20 | Cc1ccn2ncc(/C=N/N(C)S(=O)(=O)c3cc([N+](=O)[O-])ccc3C)c2c1 | 110 | > 1000 | 700 | 50 | 70 |  | 
21 | Cc1ccc([N+](=O)[O-])cc1S(=O)(=O)N(C)/N=C/c1cnn2ccc(C(=O)N(C)C)cc12 | > 1000 | > 1000 | > 1000 | 10000 | 10000 |  | 
22 | Cc1ccc([N+](=O)[O-])cc1S(=O)(=O)N(C)/N=C/c1cnn2cccc(Br)c12 | > 1000 | > 1000 | > 1000 | > 20000 | 6500 |  | 
23 | CCc1ccn2ncc(/C=N/N(C)S(=O)(=O)c3cc([N+](=O)[O-])ccc3C)c2c1 | > 1000 | > 1000 | > 1000 | 410 | 560 |  | 
24 | CCC/C(=N\N(C)S(=O)(=O)c1cc([N+](=O)[O-])ccc1C)c1cnn2ccc(C#N)cc12 | 610 | > 1000 | > 1000 | 680 | 2300 |  | 
25 | Cc1ccc([N+](=O)[O-])cc1S(=O)(=O)N(C)/N=C/c1cnn2cc(Br)ccc12 | > 1000 | > 1000 | > 1000 | > 20000 | 4500 |  | 
26 | C#Cc1ccn2ncc(/C=N/N(C)S(=O)(=O)c3cc([N+](=O)[O-])ccc3C)c2c1 | 2.4 | 30 | 41 | 160 | 110 |  | 
27 | Cc1ccc([N+](=O)[O-])cc1S(=O)(=O)N(C)/N=C/c1cnn2ccc(I)cc12 | 16 | 370 | 170 | 40 | 50 |  | 
28 | Cc1ccc([N+](=O)[O-])cc1S(=O)(=O)N(C)/N=C/c1cnn2ccc(C(F)(F)F)cc12 | 150 | > 1000 | > 1000 | 70 | 90 |  | 
29 | COC(=O)c1ccn2ncc(/C=N/N(C)S(=O)(=O)c3cc([N+](=O)[O-])ccc3C)c2c1 | 360 | > 1000 | 690 | 1800 | 1500 |  | 
30 | Cc1ccc2c(/C=N/N(C)S(=O)(=O)c3cc([N+](=O)[O-])ccc3C)cnn2c1 | > 1000 | > 1000 | > 1000 | 10000 | 8000 |  | 
31 | Cc1ccc([N+](=O)[O-])cc1S(=O)(=O)N(C)/N=C/c1cnn2ccc(-c3ccccc3)cc12 | > 1000 | > 1000 | > 1000 | 10000 | 10000 |  | 
32 | C/C(=N\N(C)S(=O)(=O)c1cc([N+](=O)[O-])ccc1C)c1cnn2ccc(Br)cc12 | 1200 | > 1000 | > 1000 | > 20000 | > 20000 |  | 
33 | C/C(=N\NS(=O)(=O)c1cc([N+](=O)[O-])ccc1C)c1cnn2ccc(C#N)cc12 | 7 | 410 | 900 | 1100 | 2100 |  | 
